Data as given in the RNAGym collection of RNA variant scans (doi:10.1126/science.aae0568).
This sample holds only a part of the variants without activity.

B1: tRNA (parent)
chain: GUUCCGUUGGCGUAAUGGUAACGCGUCUCCCUCCUAAGGAGAAGACUGCGGGUUCGAGUCCCGUACGGAACG

Variants of: B1
Experiment: yeast fitness relative to wild type (ratio to wild type); higher = fitter; tRNA-Arg(CCU), competitive growth, 37 C, YPD
Outline: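 The tRNA-Arg(CCU) gene variants were made by chemical synthesis with a 3% per-site mutation rate at 69 sites and inserted at the native genomic locus of Saccharomyces cerevisiae. After pooling, the strains were competed in YPD at 37°C for 24 hours in six parallel replicates. Gene amplicons from the start population and each end population were read by 100-nucleotide paired-end sequencing, and Darwinian fitness relative to wild type was taken from genotype frequency changes. Genotypes needed ≥ 100 starting reads, and estimates < 0.5 were set to 0.5.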

Variant | yeast fitness
U2G A15C G50A | ≤ 0.5
U2C G63C | 0.747
U2C G50A | 0.878
U2C U13A G39C C60G A70U | 0.537
U2C G25C A43U | 0.624
U2C U53G | 0.598
U2C U28A G44U | ≤ 0.5
U2C U8G U32G U35A C55U G58A | ≤ 0.5
U2C U7A C31A C66G | ≤ 0.5
U2C U8A A36U | ≤ 0.5
U2G A14U A20G C33G C61U A70C | ≤ 0.5
U2G A15C C24U C55U A65G | ≤ 0.5
U2C U16G C66A | ≤ 0.5
U2C U35A C55A | ≤ 0.5
U2C U13C G44C G58A | 0.59
U2G A15U C62G | ≤ 0.5
U2C U3C C34U G68C | ≤ 0.5
U2C G52A | 0.75
U2C U3A U19G G44C | 0.591
U2C U32C U35A G56A | ≤ 0.5
U2C G25A A69U | 0.711
U2C G63C C66U | ≤ 0.5
U2G A14U A20G C33G A70C | ≤ 0.5
U2G A14U A20G C33G G67U A69C | ≤ 0.5

Variant | yeast fitness
U2C U26C G48A | 0.663
U2G A14G C22U C24G A69C | ≤ 0.5
U2G A14G C29G A37U | ≤ 0.5
U2C U13G G67U | ≤ 0.5
U2C U16C A36G | ≤ 0.5
U2C U13A C27G C33A G48A G51C | ≤ 0.5
U2C G25C C31U U32A | ≤ 0.5
U2C U19C A69C | 0.708
U2C U26G G38C | ≤ 0.5
U2C U19G G68A | 0.559
U2C G51A C62G C66U | ≤ 0.5
U2C U8C A42C | 0.676
U2C G48A C60A A70G | ≤ 0.5
U2C G68C | 0.963
U2C G68A | 0.762
U2C U3A U26C U53C | ≤ 0.5
U2C U8C A21U C29U G39A G51C C60U C66G | ≤ 0.5
U2C U28A U54C | 0.543
U2C G25C | 0.953
U2C G25A | 0.943
U2C U7A U35A G56A | ≤ 0.5
U2C U35G A40C C62G C66G | ≤ 0.5
U2C U8G C11U C24U A37U C66A | ≤ 0.5
U2C G56A | 1.02

Variant | yeast fitness
U2C U3C C34U A40U C55U A65G | ≤ 0.5
U2C U35C A69C | ≤ 0.5
U2C U8C | 0.965
U2C U54C | 0.873
U2C U54G | 0.657
U2C U8G C31G A42C G56A C61G | 0.507
U2C U28C C55A | ≤ 0.5
U2C U32C A40C G48A | 0.551
U2C G63C G68C | 0.572
U2G A14G C29G A37U C62G C66U | ≤ 0.5
U2G A14C A69C | ≤ 0.5
U2C U8C C34A A42C C49A | ≤ 0.5
U2G A15U U47A C62A | ≤ 0.5
U2C U3A C24A C27U A42G G56C C66U | ≤ 0.5
U2C U8C G44A U53C A70U | ≤ 0.5
U2C U19C A57C | 0.642
U2G A15C C49U | 0.563
U2C U19C A37G C49A A69C | ≤ 0.5
U2G A15G G17A C29G A40U C61U C66U | ≤ 0.5
U2G A14C C27U U35A A57G C66U | ≤ 0.5
U2C U8G A20G U32G U35A | ≤ 0.5
U2C G25C A70G | 0.978
U2C G58A C62G | 0.597
U2C U13C C22G C24U C61A | ≤ 0.5

Variant | yeast fitness
U2C U26C C27G U28A A43U | ≤ 0.5
U2C U3C C34U C62G G63A | ≤ 0.5
U2C U13C A20G U28C A40G | 0.679
U2C U32G C34U A57G | ≤ 0.5
U2C G58A | 0.893
U2G A15U U35G U53G | ≤ 0.5
U2C U8A G17C G38A G56C C61A | ≤ 0.5
U2C U47C A70U | 0.808
U2C G48A C66U | 0.681
U2C U3C C34U C55A | ≤ 0.5
U2G A15C A43G | ≤ 0.5
U2C U13C C27A G58C G63C | ≤ 0.5
U2C G48A G63C | 0.953
U2C U13A G18A A42G | ≤ 0.5
U2C G38A C60G | 0.558
U2C U16A A70C | 0.676
U2C U3C C5U C34U | ≤ 0.5
U2C G38A C55A | ≤ 0.5
U2C G67A | 0.911
U2C G48A A69C | 0.705
U2C G48A G67A | 0.633
U2C G50A G51A | 0.511
U2C U32A A65C | ≤ 0.5
U2C U8A G17C G38A | ≤ 0.5

Variant | yeast fitness
U2C U35A U47A C49U C55U C66U | ≤ 0.5
U2C U19C A37G | ≤ 0.5
U2C U54C C62U | 0.571
U2C U19C C49U A57C | ≤ 0.5
U2C U16A G63A | 0.705
U2G A15G G17A G52C C66A | ≤ 0.5
U2C U8G A14G U32G U35A | ≤ 0.5
U2G A14G | 0.713
U2C G41A C62U | 0.528
U2C G39A | 0.884
U2C U59C | 0.996
U2C U7A G68A | ≤ 0.5
U2C U8C C34A A42C G68C | ≤ 0.5
U2C U3G G10A A69C | ≤ 0.5
U2C U32A C46U | 0.603
U2C U28A G56A | ≤ 0.5
U2C U26A | 0.918
U2C G38A A70G | 0.541
U2G A15G G17A G52C A65G | 0.558
U2C U16A | 0.971
U2C U19G | 0.867
U2C U19C | 0.897
U2C U16G A70G | 1.06
U2G A15G G17A | ≤ 0.5

Variant | yeast fitness
U2G A15C A37G A43U | ≤ 0.5
U2C U19C G50A | 0.593
U2C G25A A42U A65C G67C | ≤ 0.5
U2C G38A U47A C55G C61U | ≤ 0.5
U2C U47C | 0.977
U2C U47G | 0.626
U2G A15C A36C A69U A70G | ≤ 0.5
U2G A14C A57U A69U | ≤ 0.5
U2G A14G C62G A70U | ≤ 0.5
U2G A14G A15U G25C C49U | ≤ 0.5
U2C U7G C33U C55A | ≤ 0.5
U2C U13C G41A | 0.602
U2C U35A G56A | 0.576
U2C U13C C22G U26A | ≤ 0.5
U2C U26G A65G | 0.712
U2C U7C G23A | 0.592
U2C U19A C30U G38C | 0.54
U2C U16G G56C | ≤ 0.5
U2C U16A A42G | 0.649
U2C U13C C22G U26A C31U A42C G50C | ≤ 0.5
U2C G50C G51A C55U | 0.582
U2C U19C A45C C55U | ≤ 0.5
U2C G51A A69U | ≤ 0.5
U2C U32A C61A A65G | ≤ 0.5

Variant | yeast fitness
U2C U8C G23C C31G C33U A42G G52C G58C | ≤ 0.5
U2C U35C U47C | 0.788
U2C U28C C34U U64A A65U | 0.735
U2C U3C U19A C61A | ≤ 0.5
U2C U28A A70G | ≤ 0.5
U2C G67A A70U | 0.67
U2C U13C A14G C22G U26A | ≤ 0.5
U2G A14C A42C C49U A65G A70U | 0.533
U2C U19G C60A | 0.528
U2G A14C C33A C46G | ≤ 0.5
U2G A15C A36C | 0.649
U2C U26C A36G | ≤ 0.5
U2C U16C C27G | 0.669
U2G A14U U28A | ≤ 0.5
U2C U16G G51A | 0.588
U2C U32C | 0.973
U2C U13A U54C C66U | ≤ 0.5
U2C G50A G68C | 0.556
U2G A15C C24U | 0.591
U2C U64C G68A | 0.578
U2G A15C U47G A69C | ≤ 0.5
U2C U16C A36G C55U | ≤ 0.5
U2C U3C C34U A65G | ≤ 0.5
